Results as given in ChEMBL document CHEMBL4346665, “Synthesis and evaluation of tetrahydroquinolin-2(1H)-one derivatives as novel anti-pancreatic cancer agents via targeting autophagy” (Eur J Med Chem, 2019).
Active and inactive are the calls of the source. The calls are words filed in the database; no cut-off is given here.

Columns and labels:
PANC-1 [1] = test: Growth inhibition of human PANC1 cells in nutrient-deprived medium incubated for 24 hrs by MTT assay; format: functional, cell-based; conditions: PANC-1, 24 h
PANC-1 [2] = test: Growth inhibition of human PANC1 cells in nutrient-rich medium at 10 uM incubated for 24 hrs by MTT assay (reference value: 0.0 +/- 3.8%); format: functional; conditions: PANC-1, 24 h
PANC-1 [3] = test: Growth inhibition of human PANC1 cells in nutrient-deprived medium at 10 uM incubated for 24 hrs by MTT assay (reference value: 0.0 +/- 1.9%); format: functional; conditions: PANC-1, 24 h
PANC-1 [4] = test: Antitumor activity against human PANC1 cells xenografted in nude mouse assessed as reduction in tumor weight at 30 mg/kg, ip administered every 3 days for 4 weeks post tumor inoculation; format: functional, organism-based
Summary of the method: (§1)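 PANC-1 xenografts in nude mice. Dosing daily at 5, 10 or 20 mg/kg/day for 30 days, or 30 mg/kg every three days for the gemcitabine reference. Tumor volume from diameters and tumor weight at end of study. Body weight monitored, kidney and liver examined. T1-weighted MRI on day 30 with Gd-DTPA contrast via tail vein. Mean ± S.D., n = 5, vs control group.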

[5] = Toxicity in human PANC1 cells xenografted in nude mouse assessed as pathological changes in kidney at 30 mg/kg, ip administered every 3 days for 4 weeks post tumor inoculation by hematoxylin and eosin staining based assay; format: organism-based; conditions: in vivo; summary of the method: as §1
[6] = Toxicity in human PANC1 cells xenografted in nude mouse assessed as change in body weight at 30 mg/kg, ip administered every 3 days for 4 weeks post tumor inoculation; format: organism-based; conditions: in vivo; summary of the method: as §1
[7] = Toxicity in human PANC1 cells xenografted in nude mouse assessed as pathological changes in liver at 30 mg/kg, ip administered every 3 days for 4 weeks post tumor inoculation by hematoxylin and eosin staining based assay; format: organism-based; conditions: in vivo; summary of the method: as §1
PANC-1 [8] = test: Antitumor activity against human PANC1 cells xenografted in nude mouse assessed as reduction in tumor size at 30 mg/kg, ip administered every 3 days for 4 weeks post tumor inoculation; format: functional, organism-based; summary of the method: as §1

| IC50 (PANC-1 [1]) [µM] | SMILES | inhibition at 10 µM (PANC-1 [2]) [%] | inhibition at 10 µM (PANC-1 [3]) [%] | Activity (PANC-1 [4]) | Activity [5] | Activity [6] | Activity [7] | Activity (PANC-1 [8]) |
| --- | --- | --- | --- | --- | --- | --- | --- | --- |
| 5.8 | CCOc1cc(=O)n(CCCO)c2c1CC(C/C=C(\C)CCC=C(C)C)C(C)(C)C2 (stereo not given) | 0.8 | 67.8 | – | – | – | – | – |
| – | Nc1ccn([C@@H]2O[C@H](CO)[C@@H](O)C2(F)F)c(=O)n1 [GEMCITABINE] | – | – | Active | Non-Toxic | Non-Toxic | Non-Toxic | Active |
| 7.1 | COc1ccc(NC(=O)Oc2cc(=O)n(CCCO)c3c2CC(C/C=C(\C)CCC=C(C)C)C(C)(C)C3)cc1 (stereo not given) | 0 | 64.1 | – | – | – | – | – |
| 6.3 | CC(C)=CCC/C(C)=C/CC1Cc2c(OCCCOc3ccc([N+](=O)[O-])cc3)cc(=O)n(CCCO)c2CC1(C)C (stereo not given) | 9.8 | 65.1 | – | – | – | – | – |
| 5.2 | CC(C)=CCC/C(C)=C/CC1Cc2c(OCCCNC(=O)c3ccco3)cc(=O)n(CCCO)c2CC1(C)C (stereo not given) | 2.8 | 69.5 | – | – | – | – | – |
| 7.7 | CC(C)=CCC1Cc2c(OC(=O)Nc3ccc(F)cc3)cc(=O)n(CCCO)c2CC1(C)C (stereo not given) | 0 | 71.2 | – | – | – | – | – |
